The results in this text go back to publication PMC7159910 (Science Advances, 2020).

One test has as its target PHF20L1 TUDOR domain. In words: ITC. Background: In ITC the heat of successive injections is recorded.
The test system of test [1] is PHF20L1 expression in MDA-MB-231 cells. Description: Western blotting of PHF20L1 in cells exposed to CoCl2. Type of test: cell-based, human. Conditions: MDA-MB-231 cells exposed to CoCl2. Put shortly:
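MDA-MB-231 cells, grown in L-15 medium with 10% FBS at 37°C without CO2, treated with CoCl2 as hypoxia mimic; lysates immunoblotted for PHF20L1 and for HIF1α as hypoxia marker.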

Take H3K27me2 peptide (ITC): the Kd with PHF20L1 TUDOR domain turned out to be 73.6 µM.

On to `[Cl][Co][Cl]` [CoCl2, cobalt chloride], for which, in test [1], the “induction of PHF20L1 protein by hypoxia activator” value is “PHF20L1 was indeed induced”.

A word on the Kd: it is the free concentration of one partner at which half of the binding sites on the other are occupied at equilibrium, for simple one-to-one binding. A low value points to a tighter complex.
